Experimental data taken from ChEMBL document CHEMBL2034936, “Discovery and extensive in vitro evaluations of NK-HDAC-1: a chiral histone deacetylase inhibitor as a promising lead” (J Med Chem, 2012).
Activity calls are given as the source filed them. The calls are words filed in the database; no cut-off is given here.

Key:
MDA-MB-231 [1] = assay: cells; format: functional; conditions: Homo sapiens, MDA-MB-231, 72 h
A549 [2] = assay: cells; format: functional; conditions: Homo sapiens, A549, 72 h
Histone deacetylase = assay: Inhibition of HDAC in human HeLa cell nuclear extracts using Ac-Arg-Gly-Lys(Ac)-AMC substrate by fluorimetry; format: protein assay
HepG2 = assay: cells; format: functional; conditions: Homo sapiens, HepG2, 72 h
OVCAR-5 = assay: Growth inhibition of human OVCAR5 cells after 72 hrs by MTS assay; format: functional; conditions: OVCAR-5, 72 h
EKVX = assay: cells; format: functional; conditions: Homo sapiens, 72 h
ACHN = assay: cells; format: functional; conditions: Homo sapiens, 72 h
COLO 205 = assay: Growth inhibition of human COLO205 cells after 72 hrs by MTS assay; format: functional; conditions: COLO 205, 72 h
UO-31 = assay: cells; format: functional; conditions: Homo sapiens, UO-31, 72 h
SK-MEL-2 = assay: cells; format: functional; conditions: Homo sapiens, SK-MEL-2, 72 h
HOP-92 = assay: cells; format: functional; conditions: Homo sapiens, HOP-92, 72 h
NCI-H522 = assay: cells; format: functional; conditions: Homo sapiens, NCI-H522, 72 h
SF-295 = assay: cells; format: functional; conditions: Homo sapiens, SF-295, 72 h
A549 [3] = assay: cells; format: functional; conditions: Homo sapiens, A549, 72 h; remark: listed apart in the source
NCI-H226 = assay: cells; format: functional; conditions: Homo sapiens, NCI-H226, 72 h
KM12 = assay: cells; format: functional; conditions: Homo sapiens, KM12, 72 h
MDA-MB-231 [4] = assay: cells; format: functional; conditions: Homo sapiens, MDA-MB-231, 72 h; remark: listed apart in the source
cells [5] = format: functional; conditions: Homo sapiens, Hs-578T, 72 h
M14 = assay: cells; format: functional; conditions: Homo sapiens, M14, 72 h
TK-10 = assay: cells; format: functional; conditions: Homo sapiens, TK-10, 72 h
DU-145 = assay: cells; format: functional; conditions: Homo sapiens, DU-145, 72 h
SNB-19 = assay: cells; format: functional; conditions: Homo sapiens, SNB-19, 72 h
NCI-H23 = assay: cells; format: functional; conditions: Homo sapiens, NCI-H23, 72 h
PC-3 = assay: cells; format: functional; conditions: Homo sapiens, PC-3, 72 h
OVCAR-8 = assay: cells; format: functional; conditions: Homo sapiens, OVCAR-8, 72 h
RXF 393 = assay: cells; format: functional; conditions: Homo sapiens, RXF 393, 72 h
cells [6] = format: functional; conditions: Homo sapiens, NCI/ADR-RES, 72 h
OVCAR-4 = assay: cells; format: functional; conditions: Homo sapiens, OVCAR-4, 72 h
MDA-MB-435 = assay: cells; format: functional; conditions: Homo sapiens, MDA-MB-435, 72 h
HCT-15 = assay: cells; format: functional; conditions: Homo sapiens, HCT-15, 72 h
BT-549 = assay: cells; format: functional; conditions: Homo sapiens, BT-549, 72 h
NCI-H322M = assay: Growth inhibition of human NCI-H322M cells after 72 hrs by MTS assay; format: functional
786-0 = assay: cells; format: functional; conditions: Homo sapiens, 786-0, 72 h
SN12C = assay: cells; format: functional; conditions: Homo sapiens, 72 h
LOX IMVI = assay: cells; format: functional; conditions: Homo sapiens, 72 h
HL-60(TB) = assay: cells; format: functional; conditions: Homo sapiens, HL-60, 72 h
Malme-3M = assay: cells; format: functional; conditions: Homo sapiens, 72 h
MDA-MB-468 = assay: cells; format: functional; conditions: Homo sapiens, MDA-MB-468, 72 h
NCI-H460 = assay: Growth inhibition of human NCI-H460 cells after 72 hrs by MTS assay; format: functional; conditions: NCI-H460, 72 h
SF-268 = assay: cells; format: functional; conditions: Homo sapiens, SF-268, 72 h
SK-OV-3 = assay: cells; format: functional; conditions: Homo sapiens, SK-OV-3, 72 h
K562 = assay: cells; format: functional; conditions: Homo sapiens, K562, 72 h
SNB-75 = assay: Growth inhibition of human SNB75 cells after 72 hrs by MTS assay; format: functional; conditions: SNB-75, 72 h
A498 = assay: cells; format: functional; conditions: Homo sapiens, A498, 72 h
SW-620 = assay: cells; format: functional; conditions: Homo sapiens, SW-620, 72 h
SK-MEL-28 = assay: cells; format: functional; conditions: Homo sapiens, SK-MEL-28, 72 h
T47D = assay: cells; format: functional; conditions: Homo sapiens, 72 h
SF-539 = assay: cells; format: functional; conditions: Homo sapiens, SF-539, 72 h
CCRF-CEM = assay: Growth inhibition of human CCRF-CEM cells after 72 hrs by MTS assay; format: functional
MCF7 = assay: cells; format: functional; conditions: Homo sapiens, MCF7, 48 h
HCT-116 = assay: Growth inhibition of human HCT116 cells after 72 hrs by MTS assay; format: functional; conditions: HCT-116, 72 h
IGROV-1 = assay: cells; format: functional; conditions: Homo sapiens, IGROV-1, 72 h
UACC-62 = assay: Growth inhibition of human UACC62 cells after 72 hrs by MTS assay; format: functional; conditions: UACC-62, 72 h
MOLT-4 = assay: Growth inhibition of human MOLT4 cells after 72 hrs by MTS assay; format: functional; conditions: MOLT-4, 72 h
SK-MEL-5 = assay: cells; format: functional; conditions: Homo sapiens, SK-MEL-5, 72 h
SR = assay: Growth inhibition of human SR cells after 72 hrs by MTS assay; format: functional
UACC-257 = assay: cells; format: functional; conditions: Homo sapiens, UACC-257, 72 h
HT-29 = assay: Growth inhibition of human HT-29 cells after 72 hrs by MTS assay; format: functional; conditions: HT-29, 72 h
U-251 = assay: cells; format: functional; conditions: Homo sapiens, U-251, 72 h
OVCAR-3 = assay: cells; format: functional; conditions: Homo sapiens, OVCAR-3, 72 h
[7] = Apparent permeability from basolateral to apical side in human Caco2 cells at 10 uM; format: ADME, cell-based; conditions: Caco-2
How it was run: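 Caco-2 monolayers, test compound at 10 μM. Apparent permeability measured in both directions, apical to basolateral and basolateral to apical. Efflux ratio = P_app B to A / P_app A to B. Run by a contract lab following published methods. Mean of three independent triplicate experiments.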

[8] = Lipophilicity, log D of the compound in pH 7.4 PBS buffer; format: physicochemical
[9] = Solubility in neutral water; format: physicochemical
[10] = Half life in mouse plasma; format: ADME, cell-free
[11] = Half life in mouse liver microsomes; format: ADME, Microsome
Cytochrome P450 3A4 = Cytochrome P450 3A4 (Homo sapiens, UniProt P08684); assay: Inhibition of human CYP3A4; format: ADME
[12] = biological target: Histone deacetylase (Homo sapiens) (UniProt Q13547+O15379+Q9UBN7+Q92769+Q9UQL6+Q8WUI4+Q9BY41+Q96DB2+P56524+Q9UKV0+Q969S8); assay: Inhibition of HDAC in human MDA-MB-231 cells assessed as stimulation of histone H3 acetylation at 5 uM incubated for 24 hrs by Western blot; format: cell-based
How it was run: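 MDA-MB-231 cells in 35-mm dishes, dosed 24 h at graded concentrations, then trypsinized and PBS-washed. Lysed in RIPA (50 mM Tris-HCl pH 7.5, protease and phosphatase inhibitors) for 30 min at 4 °C, then cleared at 12,000g. Lysate, 60 μg protein by BCA, run on SDS-PAGE and PVDF. Blotted with anti-acetyl-histone H3 and HRP anti-rabbit, read by ECL.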

Chain of Cytochrome P450 3A4 (P08684 whole entry): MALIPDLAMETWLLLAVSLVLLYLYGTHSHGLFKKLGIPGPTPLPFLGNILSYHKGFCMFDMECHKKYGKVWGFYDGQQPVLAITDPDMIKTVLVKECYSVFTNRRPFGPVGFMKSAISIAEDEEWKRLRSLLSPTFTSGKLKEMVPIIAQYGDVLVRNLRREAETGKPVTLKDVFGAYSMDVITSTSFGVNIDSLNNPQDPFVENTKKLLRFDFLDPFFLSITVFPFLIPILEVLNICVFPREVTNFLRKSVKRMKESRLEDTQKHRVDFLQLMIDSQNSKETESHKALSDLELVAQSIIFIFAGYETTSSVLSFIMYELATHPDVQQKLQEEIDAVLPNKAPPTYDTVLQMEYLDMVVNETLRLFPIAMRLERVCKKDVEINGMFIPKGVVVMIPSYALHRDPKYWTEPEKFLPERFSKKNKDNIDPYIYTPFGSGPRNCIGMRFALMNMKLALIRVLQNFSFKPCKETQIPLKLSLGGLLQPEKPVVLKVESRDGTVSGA

## O=C(O)CC(c1nc2ccccc2o1)n1cc(/C=C/C(=O)NO)nn1 (racemic)
MDA-MB-231 [1]
  GI50: > 20 µM
A549 [2]
  GI50: > 20 µM
Histone deacetylase
  IC50: 0.14 µM
HepG2
  GI50: > 20 µM

## O=C(O)CCC(c1nc2ccccc2o1)n1cc(/C=C/C(=O)NO)nn1 (racemic)
MDA-MB-231 [1]
  GI50: > 20 µM
A549 [2]
  GI50: > 20 µM
Histone deacetylase
  IC50: 0.333 µM
HepG2
  GI50: > 20 µM

## O=C(/C=C/c1cn(Cc2nc3ccccc3[nH]2)nn1)NO
A549 [2]
  GI50: > 20 µM
Histone deacetylase
  IC50: 0.178 µM
HepG2
  GI50: > 20 µM

## CC(C)CC(c1nc2ccccc2o1)n1cc(/C=C/C(=O)NO)nn1 (racemic)
MDA-MB-231 [1]
  GI50: 0.28 µM
A549 [2]
  GI50: 0.66 µM
Histone deacetylase
  IC50: 0.019 µM
HepG2
  GI50: 2.2 µM

## CC(C)[C@H](c1nc2ccccc2o1)n1cc(/C=C/C(=O)NO)nn1
OVCAR-5
  GI50: 0.4 µM
EKVX
  GI50: 0.68 µM
ACHN
  GI50: 0.47 µM
COLO 205
  GI50: 0.25 µM
UO-31
  GI50: 0.23 µM
SK-MEL-2
  GI50: 0.35 µM
HOP-92
  GI50: 0.07 µM
NCI-H522
  GI50: 0.13 µM
SF-295
  GI50: 0.31 µM
A549 [3]
  GI50: 0.3 µM
NCI-H226
  GI50: 1.3 µM
KM12
  GI50: 0.41 µM
MDA-MB-231 [4]
  GI50: 0.91 µM
Cells [5]
  GI50: 1.3 µM
M14
  GI50: 0.41 µM
TK-10
  GI50: 0.16 µM
DU-145
  GI50: 0.35 µM
SNB-19
  GI50: 0.85 µM
NCI-H23
  GI50: 0.35 µM
PC-3
  GI50: 0.28 µM
OVCAR-8
  GI50: 0.24 µM
RXF 393
  GI50: 0.35 µM
Cells [6]
  GI50: 0.095 µM
OVCAR-4
  GI50: 2.8 µM
MDA-MB-435
  GI50: 0.24 µM
HCT-15
  GI50: 0.96 µM
BT-549
  GI50: 0.28 µM
NCI-H322M
  GI50: 0.25 µM
786-0
  GI50: 0.34 µM
SN12C
  GI50: 0.79 µM
LOX IMVI
  GI50: 0.16 µM
HL-60(TB)
  GI50: 0.28 µM
Malme-3M
  GI50: 0.063 µM
MDA-MB-468
  GI50: 0.25 µM
NCI-H460
  GI50: 0.39 µM
SF-268
  GI50: 0.63 µM
SK-OV-3
  GI50: 0.26 µM
K562
  GI50: 0.28 µM
Histone deacetylase
  IC50: 0.031 µM
SNB-75
  GI50: 0.41 µM
A498
  GI50: 0.26 µM
SW-620
  GI50: 0.29 µM
SK-MEL-28
  GI50: 0.52 µM
T47D
  GI50: 0.5 µM
SF-539
  GI50: 0.75 µM
CCRF-CEM
  GI50: 0.35 µM
MCF7
  GI50: 0.45 µM
HCT-116
  GI50: 0.18 µM
IGROV-1
  GI50: 0.19 µM
UACC-62
  GI50: 0.4 µM
MOLT-4
  GI50: 0.3 µM
SK-MEL-5
  GI50: 0.25 µM
SR
  GI50: 0.35 µM
UACC-257
  GI50: 0.23 µM
HT-29
  GI50: 0.22 µM
U-251
  GI50: 0.34 µM
OVCAR-3
  GI50: 0.47 µM

## O=C(CCCCCCC(=O)Nc1ccccc1)NO [VORINOSTAT]
OVCAR-5
  GI50: 0.79 µM
[7]
  Papp B→A at 10 µM: 17 nm/s
COLO 205
  GI50: 0.79 µM
[8]
  logD: 1
[9]
  solubility: > 0.17 mg/mL
[10]
  half-life: 3.3 h
NCI-H322M
  GI50: 0.79 µM
NCI-H460
  GI50: 0.79 µM
[11]
  half-life: 1.37 h
SNB-75
  GI50: 0.79 µM
CCRF-CEM
  GI50: 0.8 µM
HCT-116
  GI50: 0.4 µM
UACC-62
  GI50: 0.4 µM
MOLT-4
  GI50: 0.4 µM
HT-29
  GI50: 0.79 µM
Cytochrome P450 3A4
  INH: 24.8 µM

## CC(C)C(c1nc2ccccc2o1)n1cc(/C=C/C(=O)NO)nn1 (racemic)
MDA-MB-231 [1]
  GI50: 0.17 µM
[12]
  histone H3 acetylation activity (active/not active): Active
A549 [2]
  GI50: 0.4 µM
Histone deacetylase
  IC50: 0.023 µM
HepG2
  GI50: 1 µM
